# Assay: phase I dose-escalation: safety and tolerability
# Assay type: in vivo, patients
# In short: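 Patients receiving ≥1 oral dose (25–300 mg/day) formed the safety set. Dosing was a single dose on day 1, then 21-day continuous daily dosing after 7 days. AEs graded by CTCAE v4.03. DLT window ran from day 1 of cycle 0 to day 21 of cycle 1 (28 days). ECGs were taken before and 1, 2, 4, 6, 10 and 24 h after the first dose.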
smiles,measurement,setting,value
C=CC(=O)Nc1cc(Nc2ncc(Cl)c(Nc3ccccc3C(=O)C(=O)N(C)C)n2)c(OC)cc1N1CCN(C)CC1 [BPI-15086],"TRAE, Grade 3 and 4: Hyperglycemia",25 mg/day (n = 1),0 n (%)
same,"TRAE, Grade 3 and 4: any",25 mg/day (n = 1),0 n (%)
same,"TRAE, all grades: Anemia",25 mg/day (n = 1),0 n (%)
same,"TRAE, all grades: Decreased appetite",25 mg/day (n = 1),1 (100.0) n (%)
same,"TRAE, all grades: Decreased total protein",25 mg/day (n = 1),0 n (%)
same,"TRAE, all grades: Diarrhea",25 mg/day (n = 1),0 n (%)
same,"TRAE, all grades: Elevated ALT",25 mg/day (n = 1),0 n (%)
same,"TRAE, all grades: Elevated blood glucose",25 mg/day (n = 1),0 n (%)
same,"TRAE, all grades: Elevated blood triglycerides",25 mg/day (n = 1),0 n (%)
same,"TRAE, all grades: Elevated blood uric acid",25 mg/day (n = 1),0 n (%)
same,"TRAE, all grades: Elevated conjugated bilirubin",25 mg/day (n = 1),0 n (%)
same,"TRAE, all grades: Elevated serum creatinine",25 mg/day (n = 1),0 n (%)
same,"TRAE, all grades: Elevated γ-glutamyltransferase",25 mg/day (n = 1),0 n (%)
same,"TRAE, all grades: Hyperglycemia",25 mg/day (n = 1),0 n (%)
same,"TRAE, all grades: Hypoalbuminemia",25 mg/day (n = 1),0 n (%)
same,"TRAE, all grades: Nausea",25 mg/day (n = 1),0 n (%)
same,"TRAE, all grades: Proteinuria",25 mg/day (n = 1),0 n (%)
same,"TRAE, all grades: Vomiting",25 mg/day (n = 1),0 n (%)
same,"TRAE, all grades: any",25 mg/day (n = 1),1 (100.0) n (%)
same,"TRAE, Grade 3 and 4: Hyperglycemia",50 mg/day (n = 3),0 n (%)
same,"TRAE, Grade 3 and 4: any",50 mg/day (n = 3),0 n (%)
same,"TRAE, all grades: Anemia",50 mg/day (n = 3),0 n (%)
same,"TRAE, all grades: Decreased appetite",50 mg/day (n = 3),0 n (%)
same,"TRAE, all grades: Decreased total protein",50 mg/day (n = 3),0 n (%)
same,"TRAE, all grades: Diarrhea",50 mg/day (n = 3),0 n (%)
same,"TRAE, all grades: Elevated ALT",50 mg/day (n = 3),0 n (%)
same,"TRAE, all grades: Elevated blood glucose",50 mg/day (n = 3),1 (33.3) n (%)
same,"TRAE, all grades: Elevated blood triglycerides",50 mg/day (n = 3),0 n (%)
same,"TRAE, all grades: Elevated blood uric acid",50 mg/day (n = 3),0 n (%)
same,"TRAE, all grades: Elevated conjugated bilirubin",50 mg/day (n = 3),0 n (%)
same,"TRAE, all grades: Elevated serum creatinine",50 mg/day (n = 3),1 (33.3) n (%)
same,"TRAE, all grades: Elevated γ-glutamyltransferase",50 mg/day (n = 3),0 n (%)
same,"TRAE, all grades: Hyperglycemia",50 mg/day (n = 3),0 n (%)
same,"TRAE, all grades: Hypoalbuminemia",50 mg/day (n = 3),0 n (%)
same,"TRAE, all grades: Nausea",50 mg/day (n = 3),1 (33.3) n (%)
same,"TRAE, all grades: Proteinuria",50 mg/day (n = 3),0 n (%)
same,"TRAE, all grades: Vomiting",50 mg/day (n = 3),0 n (%)
same,"TRAE, all grades: any",50 mg/day (n = 3),2 (66.7) n (%)
same,"TRAE, Grade 3 and 4: Hyperglycemia",100 mg/day (n = 3),0 n (%)
same,"TRAE, Grade 3 and 4: any",100 mg/day (n = 3),0 n (%)
same,"TRAE, all grades: Anemia",100 mg/day (n = 3),0 n (%)
same,"TRAE, all grades: Decreased appetite",100 mg/day (n = 3),0 n (%)
same,"TRAE, all grades: Decreased total protein",100 mg/day (n = 3),1 (33.3) n (%)
same,"TRAE, all grades: Diarrhea",100 mg/day (n = 3),0 n (%)
same,"TRAE, all grades: Elevated ALT",100 mg/day (n = 3),0 n (%)
same,"TRAE, all grades: Elevated blood glucose",100 mg/day (n = 3),0 n (%)
same,"TRAE, all grades: Elevated blood triglycerides",100 mg/day (n = 3),0 n (%)
same,"TRAE, all grades: Elevated blood uric acid",100 mg/day (n = 3),1 (33.3) n (%)
same,"TRAE, all grades: Elevated conjugated bilirubin",100 mg/day (n = 3),0 n (%)
same,"TRAE, all grades: Elevated serum creatinine",100 mg/day (n = 3),1 (33.3) n (%)
same,"TRAE, all grades: Elevated γ-glutamyltransferase",100 mg/day (n = 3),0 n (%)
same,"TRAE, all grades: Hyperglycemia",100 mg/day (n = 3),0 n (%)
same,"TRAE, all grades: Hypoalbuminemia",100 mg/day (n = 3),0 n (%)
same,"TRAE, all grades: Nausea",100 mg/day (n = 3),1 (33.3) n (%)
same,"TRAE, all grades: Proteinuria",100 mg/day (n = 3),0 n (%)
same,"TRAE, all grades: Vomiting",100 mg/day (n = 3),1 (33.3) n (%)
same,"TRAE, all grades: any",100 mg/day (n = 3),3 (100.0) n (%)
same,"TRAE, Grade 3 and 4: Hyperglycemia",200 mg/day (n = 7),0 n (%)
same,"TRAE, Grade 3 and 4: any",200 mg/day (n = 7),0 n (%)
same,"TRAE, all grades: Anemia",200 mg/day (n = 7),3 (42.9) n (%)
same,"TRAE, all grades: Decreased appetite",200 mg/day (n = 7),1 (14.3) n (%)
same,"TRAE, all grades: Decreased total protein",200 mg/day (n = 7),2 (28.6) n (%)
same,"TRAE, all grades: Diarrhea",200 mg/day (n = 7),2 (28.6) n (%)
same,"TRAE, all grades: Elevated ALT",200 mg/day (n = 7),1 (14.3) n (%)
same,"TRAE, all grades: Elevated blood glucose",200 mg/day (n = 7),2 (28.6) n (%)
same,"TRAE, all grades: Elevated blood triglycerides",200 mg/day (n = 7),2 (28.6) n (%)
same,"TRAE, all grades: Elevated blood uric acid",200 mg/day (n = 7),3 (42.9) n (%)
same,"TRAE, all grades: Elevated conjugated bilirubin",200 mg/day (n = 7),2 (28.6) n (%)
same,"TRAE, all grades: Elevated serum creatinine",200 mg/day (n = 7),2 (28.6) n (%)
same,"TRAE, all grades: Elevated γ-glutamyltransferase",200 mg/day (n = 7),2 (28.6) n (%)
same,"TRAE, all grades: Hyperglycemia",200 mg/day (n = 7),0 n (%)
same,"TRAE, all grades: Hypoalbuminemia",200 mg/day (n = 7),5 (71.4) n (%)
same,"TRAE, all grades: Nausea",200 mg/day (n = 7),1 (14.3) n (%)
same,"TRAE, all grades: Proteinuria",200 mg/day (n = 7),3 (42.9) n (%)
same,"TRAE, all grades: Vomiting",200 mg/day (n = 7),1 (14.3) n (%)
same,"TRAE, all grades: any",200 mg/day (n = 7),7 (100.0) n (%)
same,"TRAE, Grade 3 and 4: Hyperglycemia",300 mg/day (n = 3),1 (33.3) n (%)
same,"TRAE, Grade 3 and 4: any",300 mg/day (n = 3),1 (33.3) n (%)
same,"TRAE, all grades: Anemia",300 mg/day (n = 3),0 n (%)
same,"TRAE, all grades: Decreased appetite",300 mg/day (n = 3),3 (100.0) n (%)
same,"TRAE, all grades: Decreased total protein",300 mg/day (n = 3),0 n (%)
same,"TRAE, all grades: Diarrhea",300 mg/day (n = 3),1 (33.3) n (%)
same,"TRAE, all grades: Elevated ALT",300 mg/day (n = 3),1 (33.3) n (%)
same,"TRAE, all grades: Elevated blood glucose",300 mg/day (n = 3),0 n (%)
same,"TRAE, all grades: Elevated blood triglycerides",300 mg/day (n = 3),0 n (%)
same,"TRAE, all grades: Elevated blood uric acid",300 mg/day (n = 3),0 n (%)
same,"TRAE, all grades: Elevated conjugated bilirubin",300 mg/day (n = 3),0 n (%)
same,"TRAE, all grades: Elevated serum creatinine",300 mg/day (n = 3),0 n (%)
same,"TRAE, all grades: Elevated γ-glutamyltransferase",300 mg/day (n = 3),0 n (%)
same,"TRAE, all grades: Hyperglycemia",300 mg/day (n = 3),3 (100.0) n (%)
same,"TRAE, all grades: Hypoalbuminemia",300 mg/day (n = 3),0 n (%)
same,"TRAE, all grades: Nausea",300 mg/day (n = 3),3 (100.0) n (%)
same,"TRAE, all grades: Proteinuria",300 mg/day (n = 3),0 n (%)
same,"TRAE, all grades: Vomiting",300 mg/day (n = 3),2 (66.7) n (%)
same,"TRAE, all grades: any",300 mg/day (n = 3),3 (100.0) n (%)
same,maximum tolerated dose (MTD),25-300 mg/day,not reached
same,dose-limiting toxicities (DLTs),"28-day evaluation period, any dose level 25-300 mg/day",No DLTs were observed
same,"treatment-related serious AE (hyperglycemia), patients",300-mg/day group,one
same,"TRAE, Grade 3 and 4: Hyperglycemia",All (n = 17),1 (5.9) n (%)
same,"TRAE, Grade 3 and 4: any",All (n = 17),1 (5.9) n (%)
same,"TRAE, all grades: Anemia",All (n = 17),3 (17.6) n (%)
same,"TRAE, all grades: Decreased appetite",All (n = 17),5 (29.4) n (%)
same,"TRAE, all grades: Decreased total protein",All (n = 17),3 (17.6) n (%)
same,"TRAE, all grades: Diarrhea",All (n = 17),3 (17.6) n (%)
same,"TRAE, all grades: Elevated ALT",All (n = 17),2 (11.8) n (%)
same,"TRAE, all grades: Elevated blood glucose",All (n = 17),3 (17.6) n (%)
same,"TRAE, all grades: Elevated blood triglycerides",All (n = 17),2 (11.8) n (%)
same,"TRAE, all grades: Elevated blood uric acid",All (n = 17),4 (23.5) n (%)
same,"TRAE, all grades: Elevated conjugated bilirubin",All (n = 17),2 (11.8) n (%)
same,"TRAE, all grades: Elevated serum creatinine",All (n = 17),4 (23.5) n (%)
same,"TRAE, all grades: Elevated γ-glutamyltransferase",All (n = 17),2 (11.8) n (%)
same,"TRAE, all grades: Hyperglycemia",All (n = 17),3 (17.6) n (%)
same,"TRAE, all grades: Hypoalbuminemia",All (n = 17),5 (29.4) n (%)
same,"TRAE, all grades: Nausea",All (n = 17),6 (35.3) n (%)
same,"TRAE, all grades: Proteinuria",All (n = 17),3 (17.6) n (%)
same,"TRAE, all grades: Vomiting",All (n = 17),4 (23.5) n (%)
same,"TRAE, all grades: any",All (n = 17),16 (94.1) n (%)
same,AEs leading to drug discontinuation,all 17 patients,no adverse events (AEs) causing drug discontinuation were seen
same,"TRAE: anemia, patients",all 17 patients,17.6%
same,"TRAE: decreased appetite, patients",all 17 patients,29.4%
same,"TRAE: decreased total protein, patients",all 17 patients,17.6%
same,"TRAE: diarrhea, patients",all 17 patients,17.6%
same,"TRAE: elevated alanine aminotransferase, patients",all 17 patients,11.8%
same,"TRAE: elevated blood glucose, patients",all 17 patients,17.6%
same,"TRAE: elevated blood triglycerides, patients",all 17 patients,11.8%
same,"TRAE: elevated blood uric acid, patients",all 17 patients,23.5%
same,"TRAE: elevated conjugated bilirubin, patients",all 17 patients,11.8%
same,"TRAE: elevated serum creatinine, patients",all 17 patients,23.5%
same,"TRAE: elevated γ-glutamyltransferase, patients",all 17 patients,11.8%
same,"TRAE: hyperglycemia, patients",all 17 patients,17.6%
same,"TRAE: hypoalbuminemia, patients",all 17 patients,29.4%
same,"TRAE: nausea, patients",all 17 patients,35.3%
same,"TRAE: proteinuria, patients",all 17 patients,17.6%
same,"TRAE: vomiting, patients",all 17 patients,23.5%
same,patients with diarrhea,all 17 patients,3/17
same,patients with rash/pruritis,all 17 patients,no patient
same,"Serious AEs, patients",all 17 patients (two patients),11.8%

# From publication PMC9271465 (ESMO Open, 2022)
